In the library only some 4.9% were active in any assay of this set; here they are far more common.
Hep lipid drop = hepatic lipid droplet formation modulation; AML12 mouse hepatocytes, oleate lipid droplets, BODIPY imaging; inhibition, % at 6.5 µM; 0.4% of 240,000 active; AID 1656;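 active = lipid droplet intensity inhibited by at least 50%, with more than 500 cells counted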
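System: AML12 hepatocytes (mouse). Probe or stimulus: oleic acid at 100 µM to induce lipid droplet formation. Times: overnight treatment with compound plus oleate. Detection: Image-based BODIPY and DAPI two-channel analysis. Evaluation: percent inhibition of filter-corrected integrated lipid droplet intensity per well.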
CHT PAM = human CHT allosteric activation | Q9GZV3 | CHT-expressing cells, membrane potential dye, choline EC20; hits give high values; LV-AA mutant CHT in HEK293 cells | B-score at 10 µM | 0.49% of 310,000 active;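 active = initial fluorescence not abnormally high and integrated response B-score, plate-corrected, over 3 SD above library mean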
HSF1 inhib = HSF1 inhibition | NIH3T3-HGL HSE-luciferase, MG132-induced, luminescence 8 h; hits give low values | 0.77% of 300,000 active | activity change, negative = inhibition, % at 7.5 µM (by protocol);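 active = more than half of replicate wells show activity change below -50%, luminescence cut by over half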;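 also: luciferase reports HSF-1 transcriptional activity via heat shock element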
PHOSPHO1 block = blocks human PHOSPHO1 phosphatase activity | Q8TCT1 | recombinant PHOSPHO1, absorbance phosphatase assay | inhibition, % at 13.3 µM | 1.1% of 290,000 active; in the data active = inhibition above about 60%
HSF-1 act = increases HSF-1 driven luciferase reporter signal. AID 504408. NIH3T3-HGL HSF-1 luciferase reporter, MG132, 8 h; 100% = twice DMSO control signal. activation, % at 9 µM. 1.7% of 300,000 active;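 active = mean replicate activation of at least 50% with a set share of replicates each reaching 50%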
CHT block = inhibits the human high affinity choline transporter; CHT-expressing cells, membrane potential dye, choline response; hits give low values; B-score at 10 µM; 0.86% of 310,000 active;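 active = B-score over 3 SD under the library average, and starting fluorescence ratio not unusually high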;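 also: choline stimulus applied at its EC90 after an EC20 pre-addition; B-score computed on integrated fluorescence ratio after choline addition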
CHT inh conf = human CHT inhibition, confirmatory screen. shares compounds with CHT block. CHT-expressing cells, choline membrane potential dye; LV-to-AA substituted CHT, HEK293 cells. CHT activity remaining % of control (hits give low values), % at 10 µM. 70% of 2,400 active. AID 493221;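 active = choline transporter activity left, mean of duplicates at 10 µM, below buffer-only control mean minus 3 SD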;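 also: depolarization triggered by choline at its EC90 following an EC20 pre-addition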
HEK293 CHT ctr = CHT inhibitor counter-screen hit in parental HEK293 cells | membrane potential dye, choline response; active = decrease or increase beyond buffer ±3SD | 4% of 2,400 active | shares compounds with CHT block | AID 493222 | membrane potential ratio readout (active if shifted either direction beyond buffer ±3SD; no single direction) at 10 µM;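 also: parental cells lack the transporter so any hit is non-specific; ratio is peak minus trough fluorescence over baseline after EC90 choline challenge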
A number is an active result; i = inactive; nt = no result shown.

SMILES | Hep lipid drop | CHT PAM | HSF1 inhib | PHOSPHO1 block | HSF-1 act | CHT block | CHT inh conf | HEK293 CHT ctr
O=C1C(=O)N(CCN2CCOCC2)C(c2ccccn2)/C1=C(/O)c1ccc(F)cc1 (configuration not stated) | nt | i | i | i | i | i | nt | nt
Cn1ccnc1Sc1ccc(C=O)cc1[N+](=O)[O-] | i | i | i | i | i | -6.27 | i | i
COc1cccc(C2/C(=C(\O)c3ccc4c(c3)OCCO4)C(=O)C(=O)N2c2nnc(C)s2)c1 (configuration not stated) | i | i | i | i | i | -5.7 | i | i
COc1ccc(C=O)cc1Cn1cnc2c(cnn2C)c1=O | i | i | i | i | i | -5.7 | i | i
O=[N+]([O-])c1ccc(C[n+]2cccc3ccc4cccnc4c32)cc1 | i | i | i | i | i | i | nt | nt
COC(=O)c1[nH]c2ccc(C)cc2c1NC(=O)Nc1ccc(OC)cc1 | i | i | i | i | i | i | nt | nt
CC(=O)C(Sc1nn(C)c(=S)s1)C(=O)Nc1ccccc1 (configuration not stated) | nt | i | i | 97.5 | i | -5.39 | 48.7% | i
CN1CCN(c2ncc(CN3C(=O)c4ccccc4C3=O)s2)CC1 | nt | i | i | i | i | -5.3 | 57% | i
O=C1CC(c2ccccc2)Cc2nc3nc(C(F)(F)F)nn3cc21 (configuration not stated) | i | i | i | i | i | i | nt | nt
COc1ccc(C2C(C#N)=C(N)N(N(C)C)C3=C2C(=O)CCC3)cc1 (configuration not stated) | i | i | i | i | i | i | nt | nt
O=C(CSc1nnnn1-c1ccc(C(=O)O)cc1)NC1CC1 | i | i | i | i | i | i | nt | nt
CCOCCCNS(=O)(=O)c1ccc(NC(=O)c2ccc(OC)c([N+](=O)[O-])c2)cc1 | i | i | i | i | i | i | nt | nt
CCCCC1C(=O)CC[C@H]2[C@@H]1CC(=O)[C@@H]2C/C=C\CCCC(=O)O (some centres not stated) | i | i | i | i | 72 | -5.5 | 34% | i
N#Cc1ccccc1Sc1ccccc1C(=O)OCC(N)=O | i | i | i | i | i | i | nt | nt
CCCCn1c(Oc2ccc(C(=O)OC)cc2)nc2c1c(=O)n(C)c(=O)n2C | nt | i | i | i | i | -6.8 | i | i
COc1ccccc1C(=O)NNC(=S)NC(=O)c1cc(OC)c(OC)c(OC)c1 | i | i | i | i | i | i | nt | nt
COc1ccc(/C=C/C(=O)N(Cc2ccccc2)c2ccccn2)cc1OC | i | i | i | i | i | i | nt | nt
CSC1=NS(=O)(=O)c2c(C)nn(C)c2S1 | i | i | i | 90.4 | i | -8.03 | 29.1% | i
CC(=O)C(Sc1nc(N(C)C)nc(N(C)C)n1)C(=O)Nc1ccccc1 (configuration not stated) | i | i | i | i | i | i | nt | nt
c1ccc(CN2C3=NCCN3c3ccccc32)cc1 | i | i | i | i | i | i | nt | nt
CN(C(=O)c1ccc(S(=O)(=O)N2CCCC2)cc1)C1CCCCC1 | i | i | i | i | i | i | nt | nt
O=C1NC(c2ccccc2)=C(c2ccc3ccccc3n2)C(c2ccncc2)N1 (configuration not stated) | nt | i | i | i | i | -6.3 | 47% | i
Cc1ccccc1OCCC(=O)OCC(=O)c1c(N)n(CC(C)C)c(=O)n(C)c1=O | i | i | i | i | i | -6.6 | 58% | i
O=C(NCCCn1ccnc1)/C(=C/c1ccc(F)cc1)NC(=O)c1ccccc1 | i | i | i | i | i | i | nt | nt
CC(CNC(=O)c1ccc(OC2CCN(Cc3ccccn3)CC2)cc1)c1ccccc1 (configuration not stated) | i | i | i | i | i | -12 | 10% | i

Source: PubChem (several laboratories)
